Bioassay records as filed in PubChem BioAssay.
Lipid droplet: inhibitors of hepatocyte lipid droplet formation, primary screen, imaging, high-throughput imaging, BODIPY stain; AML12 mouse hepatocytes, oleate lipid droplets; inhibition, % at 6.5 µM; hit rate 0.4% among 240,000;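 active = lipid droplet intensity inhibited by at least 50%, with more than 500 cells counted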
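Test system: AML12 mouse liver cells; schedule: overnight exposure; technique: high-content imaging of BODIPY-stained droplets and DAPI nuclei; read-out: % inhibition of corrected integrated BODIPY droplet signal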
NR3A LBD binder: binders of NR3A ligand-binding domain, primary screen, biophysical, differential scanning fluorimetry, uHTS | Glutamate receptor ionotropic, NMDA 3A (GRIN3A) ligand-binding domain | NR3A LBD differential scanning fluorimetry, Tm shift; 0% = protein alone, 100% = glycine-bound protein | Tm shift relative to glycine control, % at 25 µM | hit rate 2.5% among 340,000 | AID 1259313, 2017;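 active = melting temperature shift of at least 10% of the positive control shift, at one fixed dose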
aDG glyco act: activators of alpha-DG glycosylation, primary screen, uHTS, Pro5-aDG cells, AlphaScreen; alpha-DG glycosylation AlphaScreen (IIH6); 0% Pro5, 100% B10-LARGE cell signal; hit rate 0.22% among 360,000; activation, % at 10 µM;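 active = activation of at least 8% versus controls, or a plate z-score of at least 8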;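 also: Pro5 are CHO cells carrying HIG-tagged alpha-DG that lacks glycosylation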
NPR1 activator: GC-A stimulated cGMP production enhancers – HEK293 GC-A cells, cGMP TR-FRET, EC30 ANP, primary screen; Atrial natriuretic peptide receptor 1 (Homo sapiens), P16066; 0% at EC30 ANP, 100% saturating ANP; activation, % at 10 µM; hit rate 0.14% among 370,000; AID 1671463, 2021; in the data active = activation above about 40%
NPR2 activator: human GC-B receptor activators, primary screen, HEK293 GC-B cells, cGMP TR-FRET, EC30 CNP; Atrial natriuretic peptide receptor 2 (Homo sapiens), P20594; 0% at EC30 CNP, 100% saturating CNP; activation, % at 10 µM; hit rate 0.11% among 370,000;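 active = activation at 10 µM reaching about 35% in either raw or pattern-adjusted values, limit read from the data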
JMJD2C inh: inhibitors of GASC-1 histone demethylase, primary screen, biochemical, fluorescence, DELFIA europium. hit rate 0.069% among 330,000. inhibition, % at 2.35 µM. GST-JMJD2C(1-420) H3K9me3 demethylation;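 active = more than half of a compound's replicate wells show inhibition beyond 50%, single wells judged on their own value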;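 also: signal counts dimethyl H3K9 product captured on neutravidin plate; 0% = median of DMSO wells and 100% = 0.3 times that DMSO median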
Numbers without * were called inactive; . = no result shown. Hits are enriched below; roughly 3% of the tested compounds scored in any of these assays.

SMILES	Lipid droplet	NR3A LBD binder	aDG glyco act	NPR1 activator	NPR2 activator	JMJD2C inh
CC[C@H](CCCCCCCn1ccc2ccccc21)CCC(=O)N(c1ccccc1)c1ccccc1	.	.	.	0.4	5.8	.
CC(C)[C@H](NC(=O)[C@@H]1CCCN1)C(=O)N1CCC2CCN(S(=O)(=O)c3ccccc3)CC21 (stereo partly drawn)	.	.	.	4.5	12.7	.
Cc1c(C(=O)NC(=S)NCC(C)C)oc2ccccc12	5.3	17.9*	0.1	-0.4	2.8	1.8
COC(=O)C1CN(C2CCCC2)CCS(=O)(=O)N1Cc1ccccc1 (stereo not drawn)	.	.	.	2.8	-2.9	.
Nn1c(SCC(=O)NC2CCCCC2)nnc1-c1cc(-c2ccc(F)cc2)n[nH]1	.	.	.	3.3	-8.4	.
O=C(CCc1ccc(Oc2cc([N+](=O)[O-])cc([N+](=O)[O-])c2)cc1)Nc1cccc(Cl)c1	0.5	10.6*	1.5	-1.9	0.3	0.8
CC(C)(O)CN(CCCNC(=S)Nc1ccccc1)C(=S)Nc1ccccc1	.	-5.0	0.0	1.8	-1.6	.
CCN1CCN(C2=C(NS(=O)(=O)c3ccc(Br)cc3)C(=O)c3ccccc3C2=O)CC1	-19.9	-5.8	7.7*	-3.9	-3.1	3.8
CC1(C(=O)NS(=O)(=O)C2CC2)CCCN(C(=O)c2cccc(Cl)c2)C1 (stereo not drawn)	.	.	-0.3	-2.2	2.3	.
Cc1cccc2c1-c1sc(C(=O)Nc3cccnc3)cc1CO2	-8.3	18.5*	0.4	-11.0	-11.2	-11.1
O=C(NN1C(=O)/C(=C/c2ccc(O)c(O)c2)SC1=S)c1ccccc1	-1.1	13.2*	-0.1	-0.8	-2.8	-31.0
CCOC(=O)C1=C(C)Nc2sc(C(=O)c3ccc(C)cc3)c(N)c2C1c1ccc(C(=O)OC)cc1 (stereo not drawn)	-7.7	6.0	0.2	-9.7	-3.0	-3.1
O=C(CCN1C(=O)c2cccc3cccc(c23)C1=O)NCC1CCCO1 (stereo not drawn)	0.4	1.2	0.0	-1.8	0.2	-0.1
CCOC(=O)/C(=N\Nc1ccc(C(C)=O)cc1)c1csc(Nc2ccccc2)n1	40.8	14.9*	-0.2	1.9	1.8	-140.7
O=C(CSc1nc2ccccc2c(=O)n1-c1ccc(F)cc1F)c1c[nH]c2ccccc12	3.5	19.2*	0.1	-2.6	6.0	-14.1
COCCNC(=S)N(C)[C@H]1C[C@H]2c3[nH]c4cccc(-c5ccccc5)c4c3CCN2C(=O)[C@H]1[C@H](C)O	.	.	.	-0.9	3.6	.
Cc1ccc(N=Nc2ccc(O)c(P(=O)(c3ccccc3)c3ccccc3)c2)cc1	25.8	-3.0	-0.2	49.8*	-3.7	9.9
COc1cc(OC)cc(-c2sc3ccc(OC)cc3c2-c2ccc(O)cc2)c1	.	7.0	0.1	-2.3	-3.6	2.3
O=C(Nc1ccc2c(c1)oc1ccccc12)c1ccncc1	.	14.8*	0.9	-5.6	0.7	21.1
O=C(OC12CCCN(C1)/C(=C/c1ccncc1)C2)c1ccc(Cl)cc1 (stereo not drawn)	.	.	.	-2.6	-1.3	.
O=C(CSc1nc2ncc(Br)cc2[nH]1)c1ccc([N+](=O)[O-])cc1	-1.2	-1.8	0.1	-3.0	-6.9	1.1
CN1CCN(C2=C(NS(=O)(=O)c3cccs3)C(=O)c3ccccc3C2=O)CC1	-7.7	-0.2	0.7	-6.0	-0.4	-5.4
Cc1ccc(/C(O)=C2\C(=O)C(=O)N(c3cc(C)on3)C2c2cccc(Br)c2)cc1 (stereo not drawn)	.	-4.9	-0.1	1.8	3.1	-3.5
CC(C)C1N=C(NC(=O)OCc2ccccc2)NC1=O (stereo not drawn) (tested in a mixture with another compound)	.	.	.	4.6	6.2	.
O=C(O)C1C2C=CC(C2)C1C(=O)OC1CC2CCC1C2 (stereo not drawn)	.	13.7*	0.1	4.8	6.8	1.6
SMILES	Lipid droplet	NR3A LBD binder	aDG glyco act	NPR1 activator	NPR2 activator	JMJD2C inh
CN=C1SC(CC(=O)Nc2c(C)cccc2C)C(=O)N1/N=C/c1cccs1 (stereo not drawn)	12.3	5.0	0.1	-2.7	-2.1	-6.3
Cc1cc2ncn(/N=C/c3ccc([N+](=O)[O-])s3)c2cc1C	2.2	26.8*	5.1	-11.4	-6.5	-1.4
CCCn1c(CN(Cc2ccccc2)Cc2ccccc2)nc2c1c(=O)n(C)c(=O)n2C	-10.3	13.5*	-0.2	.	.	-4.0
COc1ccc(NC(=O)c2cccc(OC(F)F)c2)cc1Cl	-2.6	31.3*	0.5	1.4	0.8	8.2
NC(=O)NC(=O)COC(=O)c1cccc(NS(=O)(=O)/C=C/c2ccccc2)c1	0.1	-0.4	-0.1	-1.9	-1.8	0.9
O=[N+]([O-])c1ccc(N/N=C/c2cccc(O)c2)cc1	-13.7	26.0*	-0.1	-3.0	-5.5	10.4
COc1cc([C@@H]2c3cc4c(cc3[C@@H](O)[C@H]3COC(=O)[C@H]23)OCO4)cc(OC)c1O[Si](C)(C)C(C)(C)C	-0.2	11.4*	0.1	-1.7	3.8	-6.8
COc1ccc(CC(=O)Nc2cccc(C(=O)Nc3ccccc3C(=O)O)c2)cc1OC	16.6	-5.7	0.1	-0.9	3.2	-5.4
CCOC(=O)[C@@]12CN(C(=O)OC(C)(C)C)CC=C1N(Cc1ccc(OC)cc1)C(=O)[C@H]2CC(=O)N1CCCCC1	.	.	.	-0.4	1.5	.
O=C(Cc1ccccc1Cl)N1CCN(c2ncccn2)CC1	0.7	12.1*	0.0	4.8	-2.7	-11.3
COC(=O)C(CC(=O)c1ccc(Cl)cc1)c1ccc(C)cc1 (stereo not drawn)	-37.4	15.0*	0.3	-1.5	-1.3	1.5
Cc1ccc(S(=O)(=O)N2CCN(C(=O)C3=COCCO3)CC2)cc1C	-5.1	-0.8	0.3	7.3	2.5	-3.6
COc1ccc(-c2nc(SCC(=O)Nc3cccc(S(N)(=O)=O)c3)n[nH]2)cc1	.	11.0*	-0.2	-1.5	-2.6	.
O=C(O)CCn1cc(/C=C2/NC(=S)N(c3ccccc3)C2=O)c(-c2ccccc2)n1	-4.0	0.5	0.3	-1.9	-6.8	1.3
Cc1ccc2nc(N/N=C/c3ccccc3F)nc(-c3ccccc3)c2c1	0.0	12.6*	0.5	6.2	-3.9	2.4
COc1cc(/C=C2\SC(=S)N(Nc3ncc(C(F)(F)F)cc3Cl)C2=O)ccc1O	-8.2	14.1*	0.0	-9.6	-9.1	-30.7
CCN(CC)S(=O)(=O)c1cccc(C(=O)Nc2cc3oc4ccccc4c3cc2OC)c1	-2.7	22.0*	0.0	-0.6	0.5	11.4
O=S(=O)(Nc1cccc(Br)c1)c1cccc2nsnc12	-2.5	-0.2	-0.1	-1.7	-0.4	-6.9
CN(CC(=O)Nc1ccc(F)c(F)c1F)C(=O)C1CCC1	.	-0.4	-0.2	0.1	4.0	-0.1
